Results on 37 compounds are retold here after PubChem BioAssay AID624316 (Broad Institute, 2012).

“And” between values parts separate entries of the source, which are not always exact repeats. Identical values can stand only once. The source made the active and inactive calls.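 How the source made its calls: active means compounds lowering reporter light with a fitted AC50 at or below twice their top valid dose; inconclusive means flat partial inhibition or an unreliable curve fit; inactive means the rest.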

The test relates to SK-MEL-5 TRPM1 promoter luciferase reporter, 24 h. In words: TRPM1 promoter luciferase signal reduction, dose response, MITF inhibitor project, cell-based, SK-MEL-5, dry powder samples, set 4 (AID 624316). An outline of the steps:
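incubation = compound added 24 h post-plating, 24 h exposure at 37 °C | test system = SK-MEL-5 melanoma line stably carrying TRPM1 promoter–luciferase reporter | medium = phenol-red-free DMEM, 10% FBS | dosing = compounds pinned into wells as DMSO solutions | technique = luciferase luminescence with SteadyGlo, 5 min room temperature | benchmarks = parthenolide as positive control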
In the case of `CC(=O)NC1=C(c2ccc(Oc3ccccc3)cc2)C(=O)c2ccccc2C1=O`, the AC50 is 14.8 µM.
`O=C(NC1=C(N2CCSCC2)C(=O)c2ccccc2C1=O)c1ccc(Br)cc1`: the AC50 was 8.75 µM.
With `CCN1CCN(C2=C(Nc3ccccc3)C(=O)c3ccccc3C2=O)CC1`, the AC50 was 0.689 µM.
For `C=CCNC1=C(N2CCSCC2)C(=O)c2ccccc2C1=O`, the AC50 was 2.81 µM.
As to `C=CCNC1=C(NCCCN2CCOCC2)C(=O)c2ccccc2C1=O`, the AC50 was 7.39 µM.
On to `O=C(NC1=C(N2CCOCC2)C(=O)c2ccccc2C1=O)c1ccc(Br)cc1`, for which the AC50 is 11.3 µM.
With `C=C1C(=O)OC2C1CC/C(C)=C\CCC1(C)OC21` (configuration not stated), the AC50 is 4.91 µM.
Take `NC1=C(c2ccccc2)C(=O)c2ccccc2C1=O`: the AC50 was 7.61 µM.
`Cc1nc2ccccc2n1/N=C/c1ccc([N+](=O)[O-])s1`: the AC50 is 1.86 µM.
As to `CCN(CC)CCCNC1=C(Nc2ccccc2)C(=O)c2ccccc2C1=O`, the AC50 was 2.38 µM.
`CCN(CC)CCCCNC1=C(Nc2ccccc2)C(=O)c2ccccc2C1=O`: the AC50 was 2.87 µM.
For `O=C(NC1=C(N2CCCCC2)C(=O)c2ccccc2C1=O)c1ccccc1`, the AC50 is 25.6 µM.
For `COc1cccc(-c2cc(C(=O)NC3=C(Cl)C(=O)c4ccccc4C3=O)ccc2OC)c1`, the AC50 is 3.3 µM.
For the compound `CC(=O)N(C)C1=C(N2CCOCC2)C(=O)c2ccccc2C1=O`, the AC50 was 1.89 µM.
Take `C=CCNC1=C(N2CCN(CC)CC2)C(=O)c2ccccc2C1=O`: the AC50 is 4.12 µM.
For `O=C1C(NS(=O)(=O)c2cccs2)=C(N2CCOCC2)C(=O)c2ccccc21`, the AC50 was 9.86 µM.
`O=C1C(Nc2ccccc2)=C(N2CCSCC2)C(=O)c2ccccc21`: the AC50 is 7.75 µM.
Turning to `CCN(CC)CCCNC1=C(N(C)C(C)=O)C(=O)c2ccccc2C1=O`, the AC50 was 0.188 µM.
The figure for `O=C(NC1=C(N2CCOCC2)C(=O)c2ccccc2C1=O)c1ccccc1` is 6 µM; for `CC(=O)NC1=C(c2cccc(Cl)c2)C(=O)c2ccccc2C1=O` it is 3.93 µM.
With `Cc1ccc(C(=O)NC2=C(c3ccccc3)C(=O)c3ccccc3C2=O)o1`, the AC50 was 4.8 µM.
On to `O=C(NC1=C(c2ccccc2)C(=O)c2ccccc2C1=O)c1ccccc1`, for which the AC50 is 6.77 µM.
Regarding `C=CCNC1=C(N2CCOCC2)C(=O)c2ccccc2C1=O`, the AC50 is 1.54 µM.
On to `COc1ccc(C2=C(NC(=O)c3ccc4ccccc4c3)C(=O)c3ccccc3C2=O)cc1`, for which the AC50 was > 70 µM (inactive).
With `O=C1C(Nc2ccccc2)=C(N2CCOCC2)C(=O)c2ccccc21`, the concentration at half-maximal activity (AC50) was 5.81 µM and 4.63 µM.
Take `O=C(NC1=C(c2ccccc2)C(=O)c2ccccc2C1=O)c1ccc(Br)cc1`: the AC50 is 12.3 µM.
Consider `O=C1C(NS(=O)(=O)c2ccc(Br)cc2)=C(N2CCSCC2)C(=O)c2ccccc21`, for which the half-maximal activity concentration (AC50) is 9.91 µM.
Take `C=CCNC1=C(N(C)C(C)=O)C(=O)c2ccccc2C1=O`: the AC50 is 0.107 µM.
For `C=CCNC1=C(N2CCN(C)CC2)C(=O)c2ccccc2C1=O`, the AC50 was 3.74 µM.
The figure for `O=C1C(NS(=O)(=O)c2ccc(Br)cc2)=C(N2CCN(c3ccccc3)CC2)C(=O)c2ccccc21` is 17.1 µM.
`O=C1C(Nc2ccccc2)=C(NS(=O)(=O)c2ccccc2[N+](=O)[O-])C(=O)c2ccccc21`: the AC50 is 29 µM.
As to `O=C(NC1=C(c2ccccc2)C(=O)c2ccccc2C1=O)c1ccco1`, the AC50 is 8.11 µM.
The figure for `C=CCNC1=C(NS(=O)(=O)c2ccc(Br)cc2)C(=O)c2ccccc2C1=O` is 7.27 µM; for `NC1=C(NC(=O)c2ccccc2)C(=O)c2ccccc2C1=O` it is 4.37 µM.
Under `CN1CCN(C2=C(NC(=O)c3ccccc3)C(=O)c3ccccc3C2=O)CC1` stands 0.508 µM; under `CCN1c2ccccc2NC2N=C(OC)C(c3ccccc3)C21` (configuration not stated), 2.5 µM; under `O=C(NC1=C(c2ccc(OC(F)(F)F)cc2)C(=O)c2ccccc2C1=O)c1ccccc1F`, 17.1 µM.

The AC50 is the concentration at which the activity in the assay is half-maximal.
